In ChEMBL document CHEMBL4261561, “Thiosemicarbazone-based selective proliferation inactivators inhibit gastric cancer cell growth, invasion, and migration” (Medchemcomm, 2017):
Active and inactive are the calls of the source. No cut-off for these calls is given here.

Tests used:
MGC-803 [1] = assay: Antiproliferative activity against human MGC803 cells after 72 hrs by MTT assay; type: functional, cell-based; details: MGC-803, 72 h
Outline: (§1)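 Exponentially growing cells were seeded at about 3×10^3 per well and left 24 h, then given fresh medium with a range of compound concentrations for 72 h. MTT solution (5 mg/mL) was added for another 4 h. Medium was removed, formazan was dissolved in DMSO, and absorbance was read at 570 nm. IC50 was derived statistically.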

SMMC-7721 = assay: Antiproliferative activity against human SMMC7721 cells after 72 hrs by MTT assay; type: functional, cell-based; details: SMMC-7721, 72 h; outline: as §1
MCF7 = assay: Antiproliferative activity against human MCF7 cells after 72 hrs by MTT assay; type: functional, cell-based; details: MCF7, 72 h; outline: as §1
GES1 = assay: Cytotoxicity against human GES-1 cells after 72 hrs by MTT assay; type: cell-based; details: GES1, 72 h; outline: as §1
MGC-803 [2] = assay: Cell cycle arrest in human MGC803 cells assessed as accumulation at G1 phase at 0.1 uM after 48 hrs by propidium iodide staining-based flow cytometric method (reference value: 60.55%); type: functional
MGC-803 [3] = assay: Potency index, ratio of 3-AP IC50 to test compound IC50 for human MGC803 cells after 72 hrs by MTT assay; type: functional
MGC-803 [4] = assay: Anticlonogenic activity against human MGC803 cells at 0.1 to 0.5 uM after 7 to 14 days by crystal violet staining based assay; type: functional, cell-based
Outline: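 MGC-803 cells were seeded at about 1×10^3 per well and left 24 h, then grown 14 days in fresh medium with varied compound concentrations. Cells were PBS-washed, fixed in 4% paraformaldehyde for 30 min, and stained with 1% crystal violet for 30 min at 37°C before colonies were washed clear.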

MGC-803 [5] = assay: Cell cycle arrest in human MGC803 cells assessed as accumulation at S phase at 0.1 uM after 48 hrs by propidium iodide staining-based flow cytometric method (reference value: 28.84%); type: functional
MGC-803 [6] = assay: Cell cycle arrest in human MGC803 cells assessed as accumulation at G2 phase at 0.1 uM after 48 hrs by propidium iodide staining-based flow cytometric method (reference value: 10.60%); type: functional
MGC-803 [7] = assay: Cell cycle arrest in human MGC803 cells assessed as accumulation at G1 phase at 0.25 uM after 48 hrs by propidium iodide staining-based flow cytometric method (reference value: 60.55%); type: functional
MGC-803 [8] = assay: Cell cycle arrest in human MGC803 cells assessed as accumulation at S phase at 0.25 uM after 48 hrs by propidium iodide staining-based flow cytometric method (reference value: 28.84%); type: functional
MGC-803 [9] = assay: Cell cycle arrest in human MGC803 cells assessed as accumulation at G2 phase at 0.25 uM after 48 hrs by propidium iodide staining-based flow cytometric method (reference value: 10.60%); type: functional
MGC-803 [10] = assay: Cell cycle arrest in human MGC803 cells assessed as accumulation at G1 phase at 0.5 uM after 48 hrs by propidium iodide staining-based flow cytometric method (reference value: 60.55%); type: functional
MGC-803 [11] = assay: Cell cycle arrest in human MGC803 cells assessed as accumulation at S phase at 0.5 uM after 48 hrs by propidium iodide staining-based flow cytometric method (reference value: 28.84%); type: functional
MGC-803 [12] = assay: Cell cycle arrest in human MGC803 cells assessed as accumulation at G2 phase at 0.5 uM after 48 hrs by propidium iodide staining-based flow cytometric method (reference value: 10.60%); type: functional
MGC-803 [13] = assay: Up-regulation of E-cadherin protein expression in human MGC803 cells up to 0.5 uM after 48 hrs by Western blot analysis; type: functional, cell-based
Outline: (§2)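 Treated MGC-803 cells were lysed on ice for 30 min in NP-40/SDS/deoxycholate/PMSF buffer. Equal protein was separated by SDS-PAGE and transferred to 0.22 µm nitrocellulose. Membranes were blocked 2 h in 5% nonfat milk/PBS, probed with primary antibody at 4°C overnight, then incubated with secondary antibody for 2 h.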

MGC-803 [14] = assay: Down regulation of N-cadherin protein expression in human MGC803 cells up to 0.5 uM after 48 hrs by Western blot analysis; type: functional, cell-based; outline: as §2
MGC-803 [15] = assay: Induction of apoptosis in human MGC803 cells assessed as cell rounding up to 0.5 uM after 48 hrs by Hoechst 33258 staining based fluorescence microscopic method; type: functional
Outline: (§3)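 About 2×10^5 MGC-803 cells per well were treated after attachment with increasing compound concentrations for 48 h. They were fixed and stained with 20 µg/mL Hoechst-33258 for 30 min in the dark, then PBS-washed three times and viewed by fluorescence microscopy under UV excitation. Apoptotic cells were scored by nuclear condensation and fragmentation.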

MGC-803 [16] = assay: Induction of apoptosis in human MGC803 cells assessed as chromatin shrinkage up to 0.5 uM after 48 hrs by Hoechst 33258 staining based fluorescence microscopic method; type: functional, cell-based; outline: as §3
MGC-803 [17] = assay: Induction of apoptosis in human MGC803 cells assessed as formation of apoptotic bodies up to 0.5 uM after 48 hrs by Hoechst 33258 staining based fluorescence microscopic method; type: functional, cell-based; outline: as §3
MGC-803 [18] = assay: Induction of apoptosis in human MGC803 cells after 48 hrs by Annexin-V/propidium iodide staining based flow cytometric analysis; type: functional, cell-based
MGC-803 [19] = assay: Induction of apoptosis in human MGC803 cells assessed as early apoptotic cells at 0.1 uM after 48 hrs by Annexin-V/propidium iodide staining based flow cytometric analysis (reference value: 3.4%); type: functional
MGC-803 [20] = assay: Induction of apoptosis in human MGC803 cells assessed as late apoptotic cells at 0.1 uM after 48 hrs by Annexin-V/propidium iodide staining based flow cytometric analysis (reference value: 0.3%); type: functional
MGC-803 [21] = assay: Induction of apoptosis in human MGC803 cells assessed as necrotic cells at 0.1 uM after 48 hrs by Annexin-V/propidium iodide staining based flow cytometric analysis (reference value: 0.1%); type: functional
MGC-803 [22] = assay: Induction of apoptosis in human MGC803 cells assessed as viable cells at 0.1 uM after 48 hrs by Annexin-V/propidium iodide staining based flow cytometric analysis (reference value: 96.1%); type: functional; details: MGC-803, 48 h, read-out: Activity
MGC-803 [23] = assay: Induction of apoptosis in human MGC803 cells assessed as early apoptotic cells at 0.25 uM after 48 hrs by Annexin-V/propidium iodide staining based flow cytometric analysis (reference value: 3.4%); type: functional
MGC-803 [24] = assay: Induction of apoptosis in human MGC803 cells assessed as late apoptotic cells at 0.25 uM after 48 hrs by Annexin-V/propidium iodide staining based flow cytometric analysis (reference value: 0.3%); type: functional
MGC-803 [25] = assay: Induction of apoptosis in human MGC803 cells assessed as necrotic cells at 0.25 uM after 48 hrs by Annexin-V/propidium iodide staining based flow cytometric analysis (reference value: 0.1%); type: functional
MGC-803 [26] = assay: Induction of apoptosis in human MGC803 cells assessed as viable cells at 0.25 uM after 48 hrs by Annexin-V/propidium iodide staining based flow cytometric analysis (reference value: 96.1%); type: functional; details: MGC-803, 48 h, read-out: Activity
MGC-803 [27] = assay: Induction of apoptosis in human MGC803 cells assessed as early apoptotic cells at 0.5 uM after 48 hrs by Annexin-V/propidium iodide staining based flow cytometric analysis (reference value: 3.4%); type: functional
MGC-803 [28] = assay: Induction of apoptosis in human MGC803 cells assessed as late apoptotic cells at 0.5 uM after 48 hrs by Annexin-V/propidium iodide staining based flow cytometric analysis (reference value: 0.3%); type: functional
MGC-803 [29] = assay: Induction of apoptosis in human MGC803 cells assessed as necrotic cells at 0.5 uM after 48 hrs by Annexin-V/propidium iodide staining based flow cytometric analysis (reference value: 0.1%); type: functional
MGC-803 [30] = assay: Induction of apoptosis in human MGC803 cells assessed as viable cells at 0.5 uM after 48 hrs by Annexin-V/propidium iodide staining based flow cytometric analysis (reference value: 96.1%); type: functional; details: MGC-803, 48 h, read-out: Activity
MGC-803 [31] = assay: Induction of apoptosis in human MGC803 cells assessed as up-regulation of Bax expression after 48 hrs by Western blot analysis; type: functional, cell-based; outline: as §2
MGC-803 [32] = assay: Induction of apoptosis in human MGC803 cells assessed as down regulation of Bcl-2 expression after 48 hrs by Western blot analysis; type: functional, cell-based; outline: as §2
MGC-803 [33] = assay: Antimigratory activity against human MGC803 cells after 48 hrs by wound healing assay; type: functional, cell-based
Outline: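 Confluent monolayers were scratched with a sterile pipette tip and PBS-washed. Cells were then cultured in medium containing only 1% FBS with varied compound concentrations for 48 h. Wounds were photographed under an inverted microscope at 0 h and 48 h.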

MGC-803 [34] = assay: Antimigratory activity against human MGC803 cells after 48 hrs by Hoechst 33258 staining based transwell assay; type: functional, cell-based
Outline: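 This was a transwell migration set-up. MGC-803 cells in medium with 1% FBS and varied compound concentrations went into the upper chamber, with 20% FBS medium below. After 48 h, chambers were PBS-washed and migrated cells were methanol-fixed. They were stained with 20 µg/mL Hoechst-33258 for 30 min in the dark and imaged on a high-content system.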

MGC-803 [35] = assay: Anti-invasive activity against human MGC803 cells after 48 hrs by Hoechst 33258 staining based matrigel coated transwell assay; type: functional, cell-based
Outline: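 This was an invasion variant of the transwell assay, with the upper chamber precoated with Matrigel. MGC-803 cells in 1% FBS medium with varied compound concentrations were placed above 20% FBS medium. After 48 h, cells were methanol-fixed, stained with 20 µg/mL Hoechst-33258 for 30 min in the dark, and imaged.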

MGC-803 [36] = assay: Antiproliferative activity against human MGC803 cells after 24 hrs by MTT assay; type: functional, cell-based; details: MGC-803, 24 h
MGC-803 [37] = assay: Antiproliferative activity against human MGC803 cells after 48 hrs by MTT assay; type: functional, cell-based; details: MGC-803, 48 h
MGC-803 [38] = assay: Cell cycle arrest in human MGC803 cells assessed as accumulation at S phase after 48 hrs by propidium iodide staining-based flow cytometric method; type: functional

NC(=S)N/N=C/c1ncccc1N [TRIAPINE]
IC50 (MGC-803 [1]): 9.68 µM
IC50 (SMMC-7721): 42.8 µM
IC50 (MCF7): 18.9 µM
IC50 (GES1): 5.4 µM

C/C(=N\NC(=S)Nc1ccccc1)c1cc(Cl)ccc1O
Activity (MGC-803 [2]): 57.45%
IC50 (MGC-803 [1]): 0.93 µM
IC50 (SMMC-7721): 19.2 µM
IC50 (MCF7): 9.99 µM
IC50 (GES1): 27.9 µM
Ratio IC50 (MGC-803 [3]): 10
Activity (MGC-803 [4]): Active
Activity (MGC-803 [5]): 32.82%
Activity (MGC-803 [6]): 9.73%
Activity (MGC-803 [7]): 53.93%
Activity (MGC-803 [8]): 46.07%
Activity (MGC-803 [9]): 0%
Activity (MGC-803 [10]): 48.15%
Activity (MGC-803 [11]): 51.85%
Activity (MGC-803 [12]): 0%
Activity (MGC-803 [13]): Active
Activity (MGC-803 [14]): Active
Activity (MGC-803 [15]): Active
Activity (MGC-803 [16]): Active
Activity (MGC-803 [17]): Active
Activity (MGC-803 [18]): Dose-dependent effect
Activity (MGC-803 [19]): 10.5%
Activity (MGC-803 [20]): 0.4%
Activity (MGC-803 [21]): 0.1%
viability at 0.1 µM (MGC-803 [22]): 89%
Activity (MGC-803 [23]): 15.1%
Activity (MGC-803 [24]): 1.3%
Activity (MGC-803 [25]): 0.2%
viability at 0.25 µM (MGC-803 [26]): 83.5%
Activity (MGC-803 [27]): 30%
Activity (MGC-803 [28]): 2.3%
Activity (MGC-803 [29]): 0.3%
viability at 0.5 µM (MGC-803 [30]): 67.4%
Activity (MGC-803 [31]): Dose-dependent effect
Activity (MGC-803 [32]): Dose-dependent effect
Activity (MGC-803 [33]): Dose-dependent effect
Activity (MGC-803 [34]): Dose-dependent effect
Activity (MGC-803 [35]): Dose-dependent effect
IC50 (MGC-803 [36]): > 64 µM
IC50 (MGC-803 [37]): 9.22 µM
Activity (MGC-803 [38]): Dose-dependent effect

C/C(=N\NC(=S)N1CCOCC1)c1cccc(O)c1
IC50 (MGC-803 [1]): > 64 µM
IC50 (SMMC-7721): > 64 µM
IC50 (MCF7): > 64 µM

COc1cc(/C=N/NC(=S)N2CCOCC2)cc(OC)c1OC
IC50 (MGC-803 [1]): > 64 µM
IC50 (SMMC-7721): > 64 µM
IC50 (MCF7): > 64 µM

C/C(=N\NC(=S)N1CCOCC1)c1cc(Cl)ccc1O
IC50 (MGC-803 [1]): 3.06 µM
IC50 (SMMC-7721): > 64 µM
IC50 (MCF7): 29.2 µM

COc1ccc(/C=N/NC(=S)N2CCOCC2)c(O)c1
IC50 (MGC-803 [1]): 56.1 µM
IC50 (SMMC-7721): 38.3 µM
IC50 (MCF7): > 64 µM

C/C(=N\NC(=S)N1CCN(C(=O)OC(C)(C)C)CC1)c1cc(Cl)ccc1O
IC50 (MGC-803 [1]): 58.4 µM
IC50 (SMMC-7721): > 64 µM
IC50 (MCF7): > 64 µM

S=C(N/N=C/c1ccc2ccccc2c1)N1CCOCC1
IC50 (MGC-803 [1]): 32.6 µM
IC50 (SMMC-7721): > 64 µM
IC50 (MCF7): > 64 µM

C/C(=N\NC(=S)N1CCOCC1)c1ccccc1O
IC50 (MGC-803 [1]): 11.2 µM
IC50 (SMMC-7721): > 64 µM
IC50 (MCF7): 49.2 µM
